Assays:
[1] = system: Respiratory syncytial virus; experiment: Antiviral activity against RSV RSS in Hep2 cells by whole cell XTT assay; type: functional, organism-based; conditions: human respiratory syncytial virus, HEp-2
In short: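 Primary whole-cell assay with XTT read-out of infected cells. Parallel cultures without virus were run to measure compound cytotoxicity. IC50 values were derived.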

HEp-2 = experiment: Cytotoxicity against Hep2 cell at 50 uM; type: functional, cell-based; conditions: Homo sapiens
In short: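 Run alongside the whole-cell antiviral XTT assay, without virus, to measure compound toxicity to the cells. The read-out is XTT.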

[2] = Apparent oral clearance in Sprague-Dawley rat at 20 mg/kg, po; type: ADME, organism-based; set-up: dose 20 mg/kg, route oral; conditions: in vivo
[3] = Tmax in Sprague-Dawley rat at 20 mg/kg, po; type: ADME, organism-based; set-up: dose 20 mg/kg, route oral; conditions: in vivo
[4] = Cmax in Sprague-Dawley rat at 20 mg/kg, po; type: ADME, organism-based; set-up: dose 20 mg/kg, route oral; conditions: in vivo

SMILES	IC50 [1]	Activity (HEp-2)	CL/F [2]	Tmax [3]	Cmax [4]
COc1ccccc1C(=O)NC1N=C(c2ccc(C(F)(F)F)cc2)c2ccccc2NC1=O (centres undefined)	> 50 µM	Not toxic	–	–	–
O=C(Nc1ccccc1F)NC1N=C(C2CCCCC2)c2ccccc2NC1=O (centres undefined)	> 50 µM	Not toxic	–	–	–
O=C(NC1N=C(c2ccccc2)c2ccccc2NC1=O)c1cccc(OC(F)(F)F)c1 (centres undefined)	14.6 µM	Not toxic	–	–	–
COc1ccc2c(c1)C(c1ccccc1)=NC(NC(=O)c1ccccc1OC)C(=O)N2 (centres undefined)	> 50 µM	Not toxic	–	–	–
O=C(NC1N=C(c2ccc(C(F)(F)F)cc2)c2ccccc2NC1=O)c1ccco1 (centres undefined)	> 50 µM	Not toxic	–	–	–
COc1cc([N+](=O)[O-])ccc1C(=O)NC1N=C(c2ccccc2)c2ccccc2N(C)C1=O (centres undefined)	> 50 µM	Not toxic	–	–	–
O=C(NC1N=C(c2ccccc2)c2ccccc2NC1=O)c1ccc([N+](=O)[O-])cc1 (centres undefined)	6.7 µM	Not toxic	–	–	–
O=C(NC1N=C(c2ccccc2)c2ccccc2NC1=O)c1cccc([N+](=O)[O-])c1 (centres undefined)	7.4 µM	Not toxic	–	–	–
CNc1ccccc1C(=O)NC1N=C(c2ccccc2)c2ccccc2NC1=O (centres undefined)	9.6 µM	Not toxic	–	–	–
CN1CCN(C(=O)NC2N=C(c3ccccc3)c3ccccc3NC2=O)CC1 (centres undefined)	9.3 µM	Not toxic	–	–	–
COc1cc(S(C)(=O)=O)ccc1C(=O)NC1N=C(c2ccccc2)c2ccccc2NC1=O (centres undefined)	2 µM	Not toxic	–	–	–
CC(C)C(=O)NC1N=C(c2ccccc2)c2ccccc2NC1=O (centres undefined)	9.5 µM	Not toxic	–	–	–
O=C(NC1N=C(c2ccccc2)c2ccccc2NC1=O)c1ccccc1OC(F)(F)F (centres undefined)	14.4 µM	Not toxic	–	–	–
O=C(NC1N=C(C2CCCCC2)c2ccccc2NC1=O)c1ccco1 (centres undefined)	> 50 µM	Not toxic	–	–	–
O=C1Nc2ccccc2C(c2ccccc2)=NC1NC(=O)C1CCCO1 (centres undefined)	17.4 µM	Not toxic	–	–	–
CN1C(=O)C(NC(=O)Nc2ccccc2F)N=C(c2ccccc2)c2ccccc21 (centres undefined)	> 50 µM	Not toxic	–	–	–
COc1ccccc1C(=O)NC1N=C(c2ccc(F)cc2)c2ccccc2NC1=O (centres undefined)	16.5 µM	Not toxic	–	–	–
O=C(NC1N=C(c2ccccc2F)c2cc(Cl)ccc2NC1=O)c1ccco1 (centres undefined)	41.3 µM	Not toxic	–	–	–
COc1cccc(C2=NC(NC(=O)c3ccccc3OC)C(=O)Nc3ccccc32)c1 (centres undefined)	> 50 µM	Not toxic	–	–	–
CCN(CC)C(=O)NC1N=C(c2ccccc2)c2ccccc2NC1=O (centres undefined)	20.7 µM	Not toxic	–	–	–
CCN(CC)C1N=C(c2ccccc2)c2ccccc2NC1=O (centres undefined)	> 50 µM	Not toxic	–	–	–
COc1cc2c(cc1OC)C(c1ccccc1)=NC(NC(=O)c1ccccc1OC)C(=O)N2 (centres undefined)	> 50 µM	Not toxic	–	–	–
COc1ccccc1C(=O)NC1N=C(c2ccccc2F)c2cc(Cl)ccc2NC1=O (centres undefined)	26.2 µM	Not toxic	–	–	–
O=C(NC1N=C(c2ccccc2)c2ccccc2NC1=O)c1cccs1 (centres undefined)	5.6 µM	Not toxic	–	–	–
COc1cc([N+](=O)[O-])ccc1C(=O)N(C)C1N=C(c2ccccc2)c2ccccc2NC1=O (centres undefined)	25.1 µM	Not toxic	–	–	–
CC(C)(C)C(=O)NC1N=C(c2ccccc2)c2ccccc2NC1=O (centres undefined)	16.7 µM	Not toxic	–	–	–
O=C(Nc1ccccc1F)OC1N=C(c2ccccc2)c2ccccc2NC1=O (centres undefined)	16.1 µM	Not toxic	–	–	–

SMILES	IC50 [1]	Activity (HEp-2)	CL/F [2]	Tmax [3]	Cmax [4]
Cc1cc(C(=O)NC2N=C(c3ccccc3)c3ccccc3NC2=O)oc1C (centres undefined)	2.8 µM	Not toxic	–	–	–
O=C(NC1N=C(c2ccccc2)c2ccccc2NC1=O)c1cccc(C(F)(F)F)c1 (centres undefined)	7.5 µM	Not toxic	–	–	–
O=C1Nc2ccccc2C(c2ccccc2)=NC1NC(=O)N1CCOCC1 (centres undefined)	9.7 µM	Not toxic	–	–	–
COc1ccccc1C(=O)NC1N=C(c2ccccc2)c2ccc(C)cc2NC1=O (centres undefined)	19.2 µM	Not toxic	–	–	–
O=C(NC1N=C(c2ccccc2)c2ccccc2NC1=O)c1ccc(N2CCOCC2)cc1Cl (centres undefined)	3.4 µM	Not toxic	–	–	–
O=C(NC1N=C(c2cccc(Cl)c2)c2ccccc2NC1=O)c1ccco1 (centres undefined)	6.9 µM	Not toxic	–	–	–
O=C1Nc2ccccc2C(c2ccccc2)=NC1N1CCOCC1 (centres undefined)	> 50 µM	Not toxic	–	–	–
CCOc1ccccc1C(=O)NC1N=C(c2ccccc2)c2ccccc2NC1=O (centres undefined)	3.6 µM	Not toxic	–	–	–
COc1ccccc1C(=O)NC1N=C(c2cccc(C(F)(F)F)c2)c2ccccc2NC1=O (centres undefined)	16.7 µM	Not toxic	–	–	–
O=C(NC1N=C(c2ccccc2)c2ccccc2NC1=O)C1CCCCC1 (centres undefined)	–	Not toxic	–	–	–
O=C(NC1N=C(c2ccccc2)c2ccccc2NC1=O)c1ccccc1CN1CCOCC1 (centres undefined)	20.7 µM	Not toxic	–	–	–
COc1ccc(C(=O)NC2N=C(C)c3ccccc3NC2=O)cc1 (centres undefined)	> 50 µM	Not toxic	–	–	–
COc1ccccc1CNC1N=C(c2ccccc2)c2ccccc2NC1=O (centres undefined)	27.3 µM	Not toxic	–	–	–
O=C(NC1N=C(c2ccccc2)c2ccccc2NC1=O)c1ccco1 (centres undefined)	3.2 µM	Not toxic	–	–	–
COc1ccc(C(=O)NC2N=C(c3ccccc3)c3ccccc3NC2=O)cc1 (centres undefined)	3.6 µM	Not toxic	–	–	–
O=C(NC1N=C(c2cccc(C(F)(F)F)c2)c2ccccc2NC1=O)c1ccco1 (centres undefined)	18.8 µM	Not toxic	–	–	–
COc1ccc(C2=NC(NC(=O)c3ccccc3OC)C(=O)Nc3ccccc32)cc1 (centres undefined)	> 50 µM	Not toxic	–	–	–
O=C(NC1N=C(c2ccccc2)c2ccccc2NC1=O)c1ccccc1C1CCCCC1 (centres undefined)	> 50 µM	Not toxic	–	–	–
COc1cccc(C(=O)NC2N=C(c3ccccc3)c3ccccc3NC2=O)c1 (centres undefined)	6.6 µM	Not toxic	–	–	–
COc1ccc(C(=O)NC2N=C(c3ccccc3)c3ccccc3NC2=O)c(OC)c1 (centres undefined)	2.1 µM	Not toxic	–	–	–
O=C(NC1N=C(c2ccccc2)c2ccccc2NC1=O)c1ccccc1 (centres undefined)	5.5 µM	Not toxic	–	–	–
COc1ccc(CNC2N=C(c3ccccc3)c3ccccc3NC2=O)cc1 (centres undefined)	–	Not toxic	–	–	–
O=C(NC1N=C(c2ccccc2)c2ccc(Cl)cc2NC1=O)c1cccs1 (centres undefined)	26.7 µM	Not toxic	–	–	–
CCCOc1ccccc1C(=O)NC1N=C(c2ccccc2)c2ccccc2NC1=O (centres undefined)	40.2 µM	Not toxic	–	–	–
CN(C)c1ccccc1C(=O)NC1N=C(c2ccccc2)c2ccccc2NC1=O (centres undefined)	4.8 µM	Not toxic	–	–	–
COc1ccc(F)cc1C(=O)NC1N=C(c2ccccc2)c2ccccc2NC1=O (centres undefined)	1.5 µM	Not toxic	981 mL/min/kg	3.33 h	10.3 ng/mL
COc1ccccc1C(=O)NC1N=C(c2ccccc2)c2cc(Cl)ccc2NC1=O (centres undefined)	6.1 µM	Not toxic	–	–	–

— ChEMBL document CHEMBL1146087, “1,4-Benzodiazepines as inhibitors of respiratory syncytial virus” (J Med Chem, 2006)
